Values after ≈ are worked out from the molar mass of the structure shown.
Experiments:
Assay type in all cases: functional
PBMC [1] = experiment: Inhibition of LPS-induced IL1-beta release in human PBMC at 10 uM […]
Summary of the method: (§1)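 Test compound at a single concentration of 10. Stimulation: LPS for 24 h (TNF-α, IL-1β), PHA for 24 h (IFN-γ), concanavalin A for 48 h (IL-4). Cytokines released were measured by ELISA. Inhibition is given as percent of untreated control.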

Staphylococcus aureus = experiment: Antibacterial activity against Staphylococcus aureus
PBMC [2] = experiment: Inhibition of PHA-induced IFN-gamma release in human PBMC at 10 uM relative to Dexamethasone; summary of the method: as §1
[3] = test system: Staphylococcus epidermidis; experiment: Antibacterial activity against Staphylococcus epidermidis
Cutibacterium acnes = experiment: Antibacterial activity against Propionibacterium acnes
PBMC [4] = experiment: Inhibition of concanavalin A-induced IL4 release in human PBMC at 10 uM relative to Dexamethasone; summary of the method: as §1
PBMC [5] = experiment: Inhibition of LPS-induced TNFalpha release in human PBMC at 10 uM relative to Dexamethasone; summary of the method: as §1
Bacillus subtilis = experiment: Antibacterial activity against Bacillus subtilis
Haemophilus influenzae = experiment: Antibacterial activity against Haemophilus influenzae

Compound | inhibition at 10 µM (PBMC [1]) | MIC (Staphylococcus aureus) | inhibition at 10 µM (PBMC [2]) | MIC [3] | MIC (Cutibacterium acnes) | inhibition at 10 µM (PBMC [4]) | inhibition at 10 µM (PBMC [5]) | MIC (Bacillus subtilis) | MIC (Haemophilus influenzae)
Cc1ccc(B(OC(=O)c2ncccc2O)c2ccc(C)c(Cl)c2)cc1Cl | 99% | 1 µg/mL (≈ 2.5 µM) | -20% | 0.5 µg/mL (≈ 1.25 µM) | 0.3 µg/mL (≈ 0.75 µM) | -21% | 100% | 1 µg/mL (≈ 2.5 µM) | > 64 µg/mL
O=C(OB(c1cccnc1)c1cccc(Cl)c1)c1ncccc1O | – | 16 µg/mL (≈ 47.3 µM) | – | 32 µg/mL (≈ 94.5 µM) | – | – | – | – | 32 µg/mL (≈ 94.5 µM)
O=C(OB(c1ccc(Cl)cc1)c1ccc(Cl)cc1)c1ncccc1O | – | 4 µg/mL (≈ 10.8 µM) | – | 1 µg/mL (≈ 2.69 µM) | 1 µg/mL (≈ 2.69 µM) | – | – | 1 µg/mL (≈ 2.69 µM) | 16 µg/mL (≈ 43 µM)
O=C(OB(c1cccc(Cl)c1)c1cccc(Cl)c1)c1ncccc1O | – | ≤ 0.125 µg/mL | – | 8 µg/mL (≈ 21.5 µM) | 10 µg/mL (≈ 26.9 µM) | – | – | 16 µg/mL (≈ 43 µM) | 16 µg/mL (≈ 43 µM)
Cc1ccc(B(CCc2ccccc2)OC(=O)c2ncccc2O)cc1Cl | – | 0.5 µg/mL (≈ 1.32 µM) | – | 1 µg/mL (≈ 2.63 µM) | 1 µg/mL (≈ 2.63 µM) | – | – | 1 µg/mL (≈ 2.63 µM) | > 64 µg/mL
Cc1ccc(B(OC(=O)c2ccccn2)c2ccc(C)c(Cl)c2)cc1Cl | – | 0.5 µg/mL (≈ 1.3 µM) | – | > 64 µg/mL | – | – | – | – | –
CSc1cccc(B(OC(=O)c2ncccc2O)c2cccc(Cl)c2)c1 | – | 8 µg/mL (≈ 20.9 µM) | – | 8 µg/mL (≈ 20.9 µM) | 3 µg/mL (≈ 7.82 µM) | – | – | 4 µg/mL (≈ 10.4 µM) | > 64 µg/mL
Cc1ccc(B(OC(=O)c2ncccc2C(=O)c2ccccc2)c2ccc(C)c(Cl)c2)cc1Cl | – | 0.5 µg/mL (≈ 1.02 µM) | – | 32 µg/mL (≈ 65.5 µM) | 30 µg/mL (≈ 61.5 µM) | – | – | 64 µg/mL (≈ 131 µM) | > 64 µg/mL
CN(C)c1ccc(B(OC(=O)c2ncccc2O)c2ccc(N(C)C)c(Cl)c2)cc1Cl | – | 32 µg/mL (≈ 69.8 µM) | – | 32 µg/mL (≈ 69.8 µM) | – | – | – | 64 µg/mL (≈ 140 µM) | > 64 µg/mL
Cc1ccc(B(OC(=O)c2cc(C(=O)O)ccn2)c2ccc(C)c(Cl)c2)cc1Cl | – | 2 µg/mL (≈ 4.67 µM) | – | 4 µg/mL (≈ 9.34 µM) | 3 µg/mL (≈ 7.01 µM) | – | – | – | –
Cc1ccc(B(OC(=O)c2ncccc2N)c2ccc(C)c(Cl)c2)cc1Cl | – | > 64 µg/mL | – | > 64 µg/mL | 1 µg/mL (≈ 2.51 µM) | – | – | 2 µg/mL (≈ 5.01 µM) | > 64 µg/mL
CCOc1ccc(B(OC(=O)c2ncccc2O)c2ccc(OCC)c(Cl)c2)cc1Cl | – | 2 µg/mL (≈ 4.35 µM) | – | 2 µg/mL (≈ 4.35 µM) | 1 µg/mL (≈ 2.17 µM) | – | – | 2 µg/mL (≈ 4.35 µM) | > 64 µg/mL
O=C(OB(c1ccc(F)c(Cl)c1)c1ccc(F)c(Cl)c1)c1ncccc1O | – | 1 µg/mL (≈ 2.45 µM) | – | 8 µg/mL (≈ 19.6 µM) | 3 µg/mL (≈ 7.35 µM) | – | – | 8 µg/mL (≈ 19.6 µM) | 4 µg/mL (≈ 9.8 µM)
Cc1ccccc1B(OC(=O)c1ncccc1O)c1cccc(Cl)c1 | – | 8 µg/mL (≈ 22.8 µM) | – | 8 µg/mL (≈ 22.8 µM) | 3 µg/mL (≈ 8.53 µM) | – | – | 4 µg/mL (≈ 11.4 µM) | > 64 µg/mL
Cc1ccc(B(OC(=O)c2ccc(C(=O)O)cn2)c2ccc(C)c(Cl)c2)cc1Cl | 80% | 0.5 µg/mL (≈ 1.17 µM) | 24% | 8 µg/mL (≈ 18.7 µM) | 3 µg/mL (≈ 7.01 µM) | 9% | 100% | 8 µg/mL (≈ 18.7 µM) | 8 µg/mL (≈ 18.7 µM)
Cc1ccc(B(OC(=O)c2ncccc2C(=O)O)c2ccc(C)c(Cl)c2)cc1Cl | – | 0.125 µg/mL (≈ 0.292 µM) | – | 4 µg/mL (≈ 9.34 µM) | 3 µg/mL (≈ 7.01 µM) | – | – | 8 µg/mL (≈ 18.7 µM) | 8 µg/mL (≈ 18.7 µM)
Cc1cc(Cl)ccc1B(OC(=O)c1ncccc1O)c1ccc(Cl)cc1C | 103% | 4 µg/mL (≈ 10 µM) | 15% | 2 µg/mL (≈ 5 µM) | 0.3 µg/mL (≈ 0.75 µM) | 57% | 101% | 0.5 µg/mL (≈ 1.25 µM) | 16 µg/mL (≈ 40 µM)
CC(=O)Oc1cccnc1C(=O)OB(c1ccc(C)c(Cl)c1)c1ccc(C)c(Cl)c1 | -49% | 2 µg/mL (≈ 4.52 µM) | – | 1 µg/mL (≈ 2.26 µM) | 1 µg/mL (≈ 2.26 µM) | – | 101% | 0.5 µg/mL (≈ 1.13 µM) | > 64 µg/mL
O=C(OB(c1ccc(Cl)cc1)c1ccc(Cl)nc1)c1ncccc1O | – | 32 µg/mL (≈ 85.8 µM) | – | 32 µg/mL (≈ 85.8 µM) | – | – | – | – | 32 µg/mL (≈ 85.8 µM)
O=C(OB(c1ccsc1)c1cccc(Cl)c1)c1ncccc1O | – | 32 µg/mL (≈ 93.1 µM) | – | 32 µg/mL (≈ 93.1 µM) | 10 µg/mL (≈ 29.1 µM) | – | – | 16 µg/mL (≈ 46.6 µM) | 32 µg/mL (≈ 93.1 µM)
O=C(OB(c1cccc(F)c1)c1cccc(F)c1)c1ncccc1O | – | > 64 µg/mL | – | > 64 µg/mL | > 100 µg/mL | – | – | > 64 µg/mL | > 64 µg/mL
O=C(OB(c1ccc(Cl)cc1)c1cccnc1)c1ncccc1O | – | 64 µg/mL (≈ 189 µM) | – | 32 µg/mL (≈ 94.5 µM) | – | – | – | – | 16 µg/mL (≈ 47.3 µM)
Cc1ccc(B(OC(=O)c2ncccc2O)c2ccc(C)c(Cl)c2)cc1 | – | 4 µg/mL (≈ 10.9 µM) | – | 2 µg/mL (≈ 5.47 µM) | 3 µg/mL (≈ 8.21 µM) | – | – | 2 µg/mL (≈ 5.47 µM) | > 64 µg/mL
CC[C@H]1OC(=O)[C@H](C)[C@@H](O[C@H]2C[C@@](C)(OC)[C@@H](O)[C@H](C)O2)[C@H](C)[C@@H](O[C@@H]2O[C@H](C)C[C@H](N(C)C)[C@H]2O)[C@](C)(O)C[C@@H](C)C(=O)[C@H](C)[C@@H](O)[C@]1(C)O [ERYTHROMYCIN] | -32% | 0.5 µg/mL (≈ 0.681 µM) | – | 0.15 µg/mL (≈ 0.204 µM) | 0.1 µg/mL (≈ 0.136 µM) | – | 22% | 0.1 µg/mL (≈ 0.136 µM) | 4 µg/mL (≈ 5.45 µM)
